For test [1], the system named is Escherichia coli. The test can be described thus: Antimicrobial activity against aac(6')-Ib-cr-negative Escherichia coli PU12 harboring GyrA S83L mutant, wild-type GyrB, ParC and qnrS genes by agar dilution method in presence of Tazobactam. The test is classed as functional. In short, it runs like this: (§1)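 MICs measured by CLSI agar dilution (M7-A7) and interpreted against CLSI M100-S17 breakpoints. Strains were clinical Enterobacteriaceae isolates or the azide-resistant E. coli J53 recipient.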

Test [2] has as its system Escherichia coli. The test can be described thus: Antimicrobial activity against aac(6')-Ib-cr-positive Escherichia coli FJ3T harboring wild-type GyrA, ParC, GyrB and qnrB genes by agar dilution method in presence of Tazobactam. The test is classed as functional. The essentials:
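Transconjugants came from conjugation of qnr and/or aac(6')-Ib-cr donors into azide-resistant E. coli J53. […] MICs were measured by CLSI agar dilution (M7-A7) and interpreted per M100-S17.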

The subject of test [3] is Enterobacter cloacae. The experiment in a line: Antimicrobial activity against aac(6')-Ib-cr-negative Enterobacter cloacae GZ47 harboring qnrB and qnrS genes by agar dilution method in presence of Tazobactam. The test is classed as functional. The essentials:
(§2)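 MICs were determined by the CLSI agar dilution method (M7-A7) and interpreted against CLSI M100-S17 breakpoints.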

Test [4] relates to Citrobacter freundii. The test can be described thus: Antimicrobial activity against aac(6')-Ib-cr-positive Citrobacter freundii PU55T harboring wild-type GyrA, ParC, GyrB and qnrA genes by agar dilution method in presence of Tazobactam. The test is classed as functional. The essentials:
as §2

Test [5] relates to Klebsiella pneumoniae. The test can be described thus: Antimicrobial activity against aac(6')-Ib-cr-positive Klebsiella pneumoniae JN41 harboring GyrA S83I, ParC S80I mutant, wild-type GyrB and qnrB genes by agar dilution method in presence of Tazobactam. It counts as functional. In short, it runs like this: as §1
Test [6] deals with Klebsiella pneumoniae. The test can be described thus: Antimicrobial activity against aac(6')-Ib-cr-positive Klebsiella pneumoniae SY26 harboring GyrA S83I, ParC S80I mutant, wild-type GyrB and qnrB genes by agar dilution method in presence of Tazobactam. The test is classed as functional. The essentials:
as §1

Test [7] deals with Citrobacter freundii. The experiment in a line: Antimicrobial activity against aac(6')-Ib-cr-positive Citrobacter freundii TJ15 harboring GyrA T83I, ParC S80I mutant, wild-type GyrB, qnrB genes by agar dilution method in presence of Tazobactam. It counts as functional. The essentials:
as §2

Test [8] concerns Citrobacter freundii. The test can be described thus: Antimicrobial activity against aac(6')-Ib-cr-negative Citrobacter freundii JN64T harboring qnrA gene by agar dilution method in presence of Tazobactam. The test is classed as functional. In short, it runs like this: as §2
For test [9], the system named is Klebsiella pneumoniae. The experiment in a line: Antimicrobial activity against aac(6')-Ib-cr-positive Klebsiella pneumoniae JN41T harboring qnrB gene by agar dilution method in presence of Tazobactam. The test is classed as functional. The essentials: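 Transconjugants were made by conjugating a qnr/aac(6')-Ib-cr donor with azide-resistant E. coli J53. Selection used Trypticase soy agar with sodium azide 150 µg/ml and sulfamethoxazole 180 µg/ml. […] MICs were read by CLSI agar dilution (M7-A7) and interpreted per M100-S17.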

The subject of test [10] is Enterobacter cloacae. The test can be described thus: Antimicrobial activity against aac(6')-Ib-cr-negative Enterobacter cloacae GZ51 harboring qnrA gene by agar dilution method in presence of Tazobactam. It counts as functional. In short, it runs like this: as §2
Test [11] has as its system Enterobacter cloacae. The test can be described thus: Antimicrobial activity against aac(6')-Ib-cr-negative Enterobacter cloacae WH42T harboring qnrA gene by agar dilution method in presence of Tazobactam. It counts as functional. The essentials: as §2
The test system of test [12] is Citrobacter freundii. The test can be described thus: Antimicrobial activity against aac(6')-Ib-cr-positive Citrobacter freundii JS33 harboring GyrA T83I mutant, wild-type ParC, GyrB, qnrA and qnrB genes by agar dilution method in presence of clavulanic acid. It counts as functional. The essentials:
(§3)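 MICs were determined by CLSI agar dilution (M7-A7) and interpreted by CLSI M100-S17 breakpoints. The curator's line names the β-lactamase inhibitor added.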

Test [13] has as its system Enterobacter cloacae. The experiment in a line: Antimicrobial activity against aac(6')-Ib-cr-negative Enterobacter cloacae SH39T harboring qnrA gene by agar dilution method. It counts as functional.
Test [14] concerns Klebsiella pneumoniae. The experiment in a line: Antimicrobial activity against aac(6')-Ib-cr-positive Klebsiella pneumoniae JN41T harboring qnrB gene by agar dilution method in presence of clavulanic acid. The test is classed as functional. The essentials: (§4)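 Transconjugants came from conjugation of qnr and/or aac(6')-Ib-cr-carrying donors with azide-resistant E. coli J53. […] MICs were determined by CLSI agar dilution (M7-A7) and interpreted by M100-S17.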

In test [15] the test system is Citrobacter freundii. The experiment in a line: Antimicrobial activity against aac(6')-Ib-cr-positive Citrobacter freundii JS33T harboring qnrA gene by agar dilution method. The test is classed as functional. In short, it runs like this:
as §2

Test [16] concerns Citrobacter freundii. The test can be described thus: Antimicrobial activity against aac(6')-Ib-cr-positive Citrobacter freundii JN1T by agar dilution method. The test is classed as functional. In short, it runs like this: as §2
The test system of test [17] is Klebsiella pneumoniae. The experiment in a line: Antimicrobial activity against aac(6')-Ib-cr-positive Klebsiella pneumoniae SY26 harboring GyrA S83I, ParC S80I mutant, wild-type GyrB and qnrB genes by agar dilution method in presence of clavulanic acid. It counts as functional. The essentials: as §1
Test [18] has as its system Klebsiella pneumoniae. The test can be described thus: Antimicrobial activity against aac(6')-Ib-cr-positive Klebsiella pneumoniae JN132 harboring GyrA S83I, ParC S80I mutant, wild-type GyrB and qnrB genes by agar dilution method in presence of clavulanic acid. The test is classed as functional. The essentials:
as §1

For test [19], the system named is Citrobacter freundii. The test can be described thus: Antimicrobial activity against aac(6')-Ib-cr-positive Citrobacter freundii PU55 harboring GyrA T83I, ParC S80I mutant, wild-type GyrB, qnrA genes by agar dilution method. The test is classed as functional. The essentials: as §2
In test [20] the test system is Klebsiella pneumoniae. The experiment in a line: Antimicrobial activity against aac(6')-Ib-cr-negative Klebsiella pneumoniae SY22T harboring qnrS gene by agar dilution method in presence of clavulanic acid. The test is classed as functional. In short, it runs like this: as §4
Test [21] concerns Enterobacter cloacae. The test can be described thus: Antimicrobial activity against aac(6')-Ib-cr-negative Enterobacter cloacae GZ51T harboring qnrA gene by agar dilution method in presence of clavulanic acid. The test is classed as functional. In short, it runs like this:
as §4

Test [22] has as its system Escherichia coli. The experiment in a line: Antimicrobial activity against Escherichia coli J53 harboring wild-type GyrA, ParC, GyrB genes by agar dilution method in presence of beta-lactamase inhibitor clavulanic acid. It counts as functional. The essentials:
as §3

The subject of test [23] is Citrobacter freundii. The experiment in a line: Antimicrobial activity against aac(6')-Ib-cr-positive Citrobacter freundii PU55T harboring wild-type GyrA, ParC, GyrB and qnrA genes by agar dilution method.
In test [24] the test system is Citrobacter freundii. The test can be described thus: Antimicrobial activity against aac(6')-Ib-cr-positive Citrobacter freundii PU55 harboring GyrA T83I, ParC S80I mutant, wild-type GyrB, qnrA genes by agar dilution method in presence of clavulanic acid. The test is classed as functional. In short, it runs like this:
as §2

Test [25] concerns Escherichia coli. The test can be described thus: Antimicrobial activity against aac(6')-Ib-cr-positive Escherichia coli FJ3 harboring GyrA S83L, ParC S80R mutant, wild-type GyrB and qnrB genes by agar dilution method. The test is classed as functional. The essentials: as §2
Test [26] relates to Klebsiella pneumoniae. The experiment in a line: Antimicrobial activity against aac(6')-Ib-cr-positive Klebsiella pneumoniae WH99 harboring wild-type GyrA, ParC, GyrB and qnrB genes by agar dilution method. The test is classed as functional. The essentials: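 MICs were determined on clinical isolates by CLSI agar dilution (M7-A7) and interpreted against CLSI M100-S17 breakpoints.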

The test system of test [27] is Enterobacter cloacae. The experiment in a line: Antimicrobial activity against aac(6')-Ib-cr-negative Enterobacter cloacae WH42 harboring wild-type GyrA, ParC, GyrB and qnrA genes by agar dilution method. The test is classed as functional.
Test [28] concerns Citrobacter freundii. The test can be described thus: Antimicrobial activity against aac(6')-Ib-cr-positive Citrobacter freundii TJ15 harboring GyrA T83I, ParC S80I mutant, wild-type GyrB, qnrB genes by agar dilution method in presence of clavulanic acid. The test is classed as functional. The essentials: as §3
The test system of test [29] is Enterobacter cloacae. The test can be described thus: Antimicrobial activity against aac(6')-Ib-cr-positive Enterobacter cloacae FJ63T harboring qnrS gene by agar dilution method in presence of clavulanic acid. The test is classed as functional. In short, it runs like this: as §4
Test [30] concerns Klebsiella pneumoniae. The test can be described thus: Antimicrobial activity against aac(6')-Ib-cr-positive Klebsiella pneumoniae SY26T harboring wild-type GyrA, ParC, GyrB and qnrB genes by agar dilution method in presence of clavulanic acid. It counts as functional. In short, it runs like this: as §4

Values after ≈ are worked out from the molar mass of the structure shown.

Consider `CCN1CCN(C(=O)N[C@@H](C(=O)N[C@@H]2C(=O)N3[C@@H]2SC(C)(C)[C@@H]3C(=O)O)c2ccccc2)C(=O)C1=O` [PIPERACILLIN], for which the MIC in the test with Escherichia coli [1] amounted to 1 µg/mL; with Escherichia coli [2] it was 1 µg/mL; in the test on Enterobacter cloacae [3], 4 µg/mL; in the test on Citrobacter freundii [4], 4 µg/mL; in the test with Klebsiella pneumoniae [5] it was 4 µg/mL; with Klebsiella pneumoniae [6], 16 µg/mL. Also, the minimum inhibitory concentration (MIC) in the test on Citrobacter freundii [7] was found to be 4 µg/mL; in the test on Citrobacter freundii [8], 4 µg/mL; with Klebsiella pneumoniae [9] it was 2 µg/mL; in the test on Enterobacter cloacae [10], 2 µg/mL; in the test on Enterobacter cloacae [11] it was 1 µg/mL.

With `CO/N=C(\C(=O)N[C@@H]1C(=O)N2C(C(=O)O)=C(COC(C)=O)CS[C@H]12)c1csc(N)n1` [CEFOTAXIME], the MIC in the test on Citrobacter freundii [12] amounted to 64 µg/mL; in the test on Enterobacter cloacae [13], 0.032 µg/mL (≈ 0.0703 µM); in the test on Klebsiella pneumoniae [14] it was 0.032 µg/mL; in the test on Citrobacter freundii [15] it was 0.125 µg/mL (≈ 0.274 µM); with Citrobacter freundii [16], 8 µg/mL (≈ 17.6 µM); with Klebsiella pneumoniae [17], 8 µg/mL. Further, the MIC in the test with Klebsiella pneumoniae [18] amounted to 1 µg/mL; in the test with Citrobacter freundii [19] it was 128 µg/mL (≈ 281 µM); with Klebsiella pneumoniae [20] it was 0.032 µg/mL; with Enterobacter cloacae [21], 0.032 µg/mL; with Escherichia coli [22] it was 0.032 µg/mL; with Citrobacter freundii [23] it was 0.064 µg/mL (≈ 0.141 µM). Further, the MIC in the test with Citrobacter freundii [24] is 256 µg/mL; in the test on Escherichia coli [25], 128 µg/mL (≈ 281 µM); with Klebsiella pneumoniae [26], 32 µg/mL (≈ 70.3 µM); against Enterobacter cloacae [27] it was 256 µg/mL (≈ 562 µM); with Citrobacter freundii [28] it was 16 µg/mL; with Enterobacter cloacae [29] it was 0.032 µg/mL. In addition, the MIC with Klebsiella pneumoniae [30] amounted to 0.032 µg/mL.

The record behind these values is ChEMBL document CHEMBL1275556, “High prevalence of plasmid-mediated quinolone resistance genes qnr and aac(6')-Ib-cr in clinical isolates of Enterobacteriaceae from nine teaching hospitals in China” (2008).
